Published values collected from several papers.
Each line is one published result; the experiments were not run side by side.
Cell line: HepG2
Observed: cell growth or viability

For COc1cc2[nH]c(C)c(-c3ccc(Oc4ccc(OC(F)(F)F)c(F)c4)cc3)c(=O)c2cc1Cl, the IC50 was greater than 10 µM (resazurin).
For CNc1cccc2cc(C(=O)NCc3ccc(C(=O)O)cc3)c(=O)[nH]c12, the cell death was 6.1% (CCK-8; 10 µM, 48 h).
With CCCCCCCCCCCCCCCCOP(=O)([O-])OCC[N+](C)(C)C the CC50 was greater than 20 µM (MTS; 24 h).
With CC(C)(C)CC(C)(C)Nc1c(-c2cccc(C#N)c2)nc2ncccn12 the viability was 74.5% (MTT; 25 µM, 48 h).
For COc1ccc2c(c1)c1c(n2CO)CN2CCc3cc(OC)c(OCC(F)(F)F)cc3C2C1 (stereo not drawn), the viability was 96.6% (10 µM, 24 h).
For COc1ccc(CCN2CCC(Nc3nc4ccccc4n3Cc3ccc(F)cc3)CC2)cc1, the viability was 113% (resazurin; 1 µM, 24 h).
For COC1=CC(c2cccn2C)=NC1=Cc1ccc(CCCCCCCCCC(C)O)[nH]1 (stereo not drawn), the IC50 was greater than 100 µM.
Cc1[nH]c2ccc(F)cc2c(=O)c1-c1ccc(Oc2ccc(OC(F)(F)F)cc2)nc1 has an IC50 of greater than 10 µM (resazurin).
With COc1ccc2c(c1)c1c(n2CO)CN2CCc3cc(OC)c(OCc4ccc(F)cc4)cc3C2C1 (stereo not drawn) the viability was 104% (20 µM, 24 h).
For CNc1cccc2cc(C(=O)NCCc3cccc(C(=O)O)c3)c(=O)[nH]c12, the cell death was 15% (CCK-8; 50 µM, 48 h).
For COc1cc2[nH]c(C)c(-c3ccc(Oc4ccc(C(F)(F)F)cc4)cc3)c(=O)c2cc1Cl, the IC50 was greater than 10 µM (resazurin).
COc1cccc2c1C(=O)c1c(O)c3c(c(O)c1C2=O)C[C@@](O)(C(=O)CO)C[C@@H]3O[C@H]1C[C@H](N)[C@H](O)[C@H](C)O1 has a viability of 31.4% (MTT; 25 µM, 48 h).
With CCc1ccc(C2=NC(=Cc3ccc(CCCCCCCCCC(C)O)[nH]3)C(OC)=C2)[nH]1 (stereo not drawn) the IC50 was 1.76 µM.
COC(=O)[C@]1(O)C[C@@H](O)[C@@H](O)[C@H](OC(=O)/C=C/c2ccc(O)c(O)c2)C1 has an IC50 of 30.9 µM (WST-1).
The IC50 of Cc1[nH]c2ccccc2c(=O)c1-c1ccc(Oc2ccc(OC(F)(F)F)cc2)nc1 is reported as greater than 10 µM (resazurin).
The viability of COc1ccc2c(c1)c1c(n2CO)CN2CCc3cc(OCc4ccccc4)c(OC)cc3C2C1 (stereo not drawn) is reported as 111% (10 µM, 24 h).
For COC1=CC(c2ccc[nH]2)=NC1=Cc1ccc(CCCCCCCCCCO)[nH]1, the IC50 was 11.4 µM.
For COc1cc2c(cc1OCc1ccccc1F)C1Cc3c(n(CO)c4ccccc34)CN1CC2 (stereo not drawn), the viability was 109% (10 µM, 24 h).
For Cc1[nH]c2ccc(Cl)cc2c(=O)c1-c1ccc(Oc2ccc(OC(F)(F)F)cc2)nc1, the IC50 was greater than 10 µM (resazurin).
CCCCCCn1c(-c2cccc(Cl)c2)n[nH]c1=S has a viability of 87% (resazurin; 1 µM, 24 h).
With COc1ccc2cc3[n+](cc2c1OC)CCc1cc2c(cc1-3)OCO2 the viability was 102% (10 µM, 24 h).
With COC1=CC(c2ccc[nH]2)=NC1=Cc1ccc(CCCCCCCCCCCO)[nH]1 the IC50 was 11.4 µM.
The cell death of CNc1cccc2cc(C(=O)Nc3ccc(C(=O)O)cc3)c(=O)[nH]c12 is reported as 1.5% (CCK-8; 10 µM, 48 h).
C/C=C(/C)C(=O)O[C@@H]1[C@H](OC(C)=O)c2c(ccc3ccc(=O)oc23)OC1(C)C has an IC50 of 50.9 µM (WST-1).
